Experimental data as given in ChEMBL document CHEMBL1134408, “Antitumor agents. 207. Design, synthesis, and biological testing of 4beta-anilino-2-fluoro-4'-demethylpodophyllotoxin analogues as cytotoxic and antiviral agents” (2001).
pEC50, pIC50: −log10 of the molar value. In brackets after ≈: the same amount, converted by molar mass.

Tests used:
[1] = system: A549; assay: % inhibition against A549 cells (lung cancer) at 0.04 ug/mL; assay type: functional; details: Homo sapiens
[2] = system: A549; assay: % inhibition against A549 cells (lung cancer) at 0.4 ug/mL; assay type: functional; details: Homo sapiens
[3] = system: A549; assay: % inhibition against A549 cells (lung cancer) at 4 ug/mL; assay type: functional; details: Homo sapiens
[4] = system: CAKI-1; assay: % inhibition against CAKI-1 cells(renal carcinoma) at 0.04 ug/mL.; assay type: functional; details: Homo sapiens
[5] = system: CAKI-1; assay: % inhibition against CAKI-1 cells(renal carcinoma) at 0.4 ug/mL.; assay type: functional; details: Homo sapiens
[6] = system: CAKI-1; assay: % inhibition against CAKI-1 cells(renal carcinoma) at 4 ug/mL.; assay type: functional; details: Homo sapiens
[7] = system: Human betaherpesvirus 5; assay: Inhibitory activity against human cytomegalovirus (HCMV); assay type: functional; details: for pIC50: read-out: ID50 (the source's name)
Procedure, shortened: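 Confluent HEL fibroblasts infected with Towne strain CMV at 1–2 PFU/cell, with or without a drug dilution series. Antiviral effect read either as extracellular virus yield (day-6 supernatant titred by plaque assay on HEL, counted at 2 weeks) or as viral DNA by 32P-CMV-probe dot hybridization with scintillation counting of dots.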

[8] = system: HEL; assay: Inhibitory activity against HEL cells; assay type: functional; details: Homo sapiens, read-out: ED50 (the source's name)
Procedure, shortened: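 Human embryonic lung fibroblasts in MEM/10% FBS, 6% CO2, seeded at 50 000 cells/mL with a drug dilution series. Exposure 15 days; viability and cell counts by trypan blue. ED50 (50% growth reduction versus untreated cells) interpolated from dose–response data.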

[9] = % inhibition against KB cells (nasopharyngeal carcinoma) at 0.04 ug/mL; assay type: functional; details: Homo sapiens
[10] = % inhibition against KB cells (nasopharyngeal carcinoma) at 0.4 ug/mL; assay type: functional; details: Homo sapiens
[11] = % inhibition against KB cells (nasopharyngeal carcinoma) at 4 ug/mL; assay type: functional; details: Homo sapiens
[12] = system: MCF7; assay: % inhibition against MCF-7 cells (breast cancer) at 0.04 ug/mL; assay type: functional; details: Homo sapiens
[13] = system: MCF7; assay: % inhibition against MCF-7 cells (breast cancer) at 0.4 ug/mL; assay type: functional; details: Homo sapiens
[14] = system: MCF7; assay: % inhibition against MCF-7 cells (breast cancer) at 4 ug/mL; assay type: functional; details: Homo sapiens
[15] = Selectivity index (ED50/ID50) value of the compound; assay type: functional
Procedure, shortened: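 Ratio of ED50 for growing HEL cells (15-day trypan blue count) to ID50 against Towne strain CMV in HEL fibroblasts.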

[16] = system: A549; assay: GI values against A549 cells (lung cancer); assay type: functional; details: Homo sapiens
[17] = system: CAKI-1; assay: GI values against CAKI-1 cells(renal carcinoma); assay type: functional; details: Homo sapiens
[18] = GI values against KB cells (nasopharyngeal carcinoma); assay type: functional; details: Homo sapiens
[19] = system: Human alphaherpesvirus 1; assay: Minimum inhibitory concentration against herpesvirus simplex 1; assay type: functional
Procedure, shortened: (§1)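 Plaque elimination in pre-formed confluent Vero monolayers, HSV-1 strain KOS or HSV-2 strain 186, ~100 PFU inoculum for 30 min. Overlay medium had 0.5% calf serum, 1% carboxymethylcellulose and drug dilutions. Crystal violet fix/stain at 2 days; macroscopic plaques scored. ED100 = dilution fully eliminating plaques without monolayer toxicity. MIC = lowest dilution reducing plaque size/number. Repeated at least twice.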

[20] = system: Human alphaherpesvirus 2; assay: Minimum inhibitory concentration against herpesvirus simplex 2; assay type: functional; procedure, shortened: as §1
[21] = system: Human alphaherpesvirus 1; assay: Effective dose required to inhibit 100% against herpesvirus simplex 1; assay type: functional; procedure, shortened: as §1
[22] = system: Human alphaherpesvirus 2; assay: Effective dose required to inhibit 100% against herpesvirus simplex 2; assay type: functional; procedure, shortened: as §1
[23] = system: Vero; assay: Effective dose required to inhibit 25% of cell growth (Herpesvirus activity); assay type: functional, Chlorocebus sabaeus
Procedure, shortened: (§2)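 Cells seeded at 50 000 cells/mL with a drug dilution series, exposed 2 days; cell number by sulforhodamine B staining. ED25 interpolated from dose–response as the concentration cutting absorbency by 25%. MIC = lowest dilution giving detectable growth inhibition. Triplicate wells; absorbency within 5%, ED25 within 30% across independent tests.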

[24] = system: Vero; assay: Minimum inhibitory concentration for cell growth inhibition (Herpesvirus activity); assay type: functional; details: Chlorocebus sabaeus; procedure, shortened: as §2

SMILES	inhibition at 0.04 µg/mL [1] [%]	inhibition at 0.4 µg/mL [2] [%]	inhibition at 4 µg/mL [3] [%]	inhibition at 0.04 µg/mL [4] [%]	inhibition at 0.4 µg/mL [5] [%]	inhibition at 4 µg/mL [6] [%]	ID90 [7] [nM]	pIC50 [7]	pEC50 [8]	inhibition at 0.04 µg/mL [9] [%]	inhibition at 0.4 µg/mL [10] [%]	inhibition at 4 µg/mL [11] [%]	inhibition at 0.04 µg/mL [12] [%]	inhibition at 0.4 µg/mL [13] [%]	inhibition at 4 µg/mL [14] [%]	SI [15]	GI50 [16] [nM]	GI50 [17] [nM]	GI50 [18] [nM]	further results
COc1cc([C@@H]2c3cc4c(cc3[C@@H](Nc3ccc(N)cc3)[C@H]3COC(=O)[C@]23F)OCO4)cc(OC)c1O	0	7.7	51	0	2.5	38	5020	5.60	5.12	0	7.5	61.5	0	5.8	48.1	3	3980	> 10000	3980	
COc1cc([C@@H]2c3cc4c(cc3[C@@H](Nc3ccc(F)cc3)[C@H]3COC(=O)[C@H]23)OCO4)cc(OC)c1O								6.19									251	316	251	
COc1cc([C@@H]2c3cc4c(cc3[C@@H](Nc3ccc([N+](=O)[O-])cc3)[C@H]3COC(=O)[C@H]23)OCO4)cc(OC)c1O								6.46									158	158	501	
COc1cc([C@@H]2c3cc4c(cc3[C@H](O)[C@H]3COC(=O)[C@H]23)OCO4)cc(OC)c1OC [PODOFILOX]								> 7.00									7.94	100		MIC [19]: 0.01 µM (≈ 0.00414 µg/mL); MIC [20]: 0.01 µM (≈ 0.00414 µg/mL); ED100 [21]: 0.05 µM; ED100 [22]: 100 nM; ED25 [23]: 20 nM; MIC [24]: 0.008 µM (≈ 0.00332 µg/mL)
COc1cc([C@@H]2c3cc4c(cc3[C@@H](Nc3ccc(N)cc3)[C@H]3COC(=O)[C@H]23)OCO4)cc(OC)c1O								5.90									316	316	794	
COc1cc([C@@H]2c3cc4c(cc3[C@@H](Nc3ccc(C#N)cc3)[C@H]3COC(=O)[C@]23F)OCO4)cc(OC)c1O	11.1	11.9	52.5	7.9	9.5	28.4	4290	6.12	5.07	5	4.2	30.5	7.7	8.2	45.8	11.1				
COc1cc([C@@H]2c3cc4c(cc3[C@@H](O)[C@H]3COC(=O)[C@]23F)OCO4)cc(OC)c1O	0	34.3	78.1	0	10.6	39	>5000	< 5.30	5.09	0	25.6	64	0	21.8	53.8	< 1.6				
COc1cc([C@@H]2c3cc4c(cc3[C@H](O)[C@H]3COC(=O)[C@]23F)OCO4)cc(OC)c1OC	59.4	69.6	73.1	18.1	39.7	40.5	>5000	< 5.30		53.3	72	87.4	34.2	48	51		3980	> 10000	31.6	MIC [19]: 1 µM (≈ 0.432 µg/mL); MIC [20]: 0.1 µM (≈ 0.0432 µg/mL); ED100 [21]: 10 µM; ED100 [22]: 1000 nM; ED25 [23]: 1000 nM; MIC [24]: 0.8 µM (≈ 0.346 µg/mL)
COc1cc([C@@H]2c3cc4c(cc3[C@@H](Nc3ccc([N+](=O)[O-])cc3)[C@H]3COC(=O)[C@]23F)OCO4)cc(OC)c1O	0	6.5	51.8	0.8	2.6	21.9	4600	5.84	5.22	0	3.8	41.6	0.9	7.3	42.1	4.2	3980	> 10000	> 10000	
COc1cc([C@@H]2c3cc4c(cc3[C@@H](Nc3ccc(F)cc3)[C@H]3COC(=O)[C@]23F)OCO4)cc(OC)c1O	16.1	26.2	61.4	10.3	15.3	44.3	4470	6.01	5.21	7.5	10.1	70.9	13.2	20	61.2	6.2	2000	> 10000	2000	
COc1cc([C@@H]2c3cc4c(cc3[C@H](O[Si](C)(C)C(C)(C)C)[C@H]3COC(=O)[C@]23F)OCO4)cc(OC)c1OC																				ED25 [23]: 25000 nM; MIC [24]: 6 µM (≈ 3.28 µg/mL)
COc1cc([C@@H]2c3cc4c(cc3[C@@H](Nc3ccc5c(c3)OCCC5=O)[C@H]3COC(=O)[C@H]23)OCO4)cc(OC)c1O																	100	126	631	
COc1cc([C@@H]2c3cc4c(cc3[C@@H](Nc3ccc(C#N)cc3)[C@H]3COC(=O)[C@H]23)OCO4)cc(OC)c1O								6.21												
COc1cc([C@@H]2c3cc4c(cc3[C@H](O[Si](C)(C)C(C)(C)C)[C@H]3COC(=O)[C@H]23)OCO4)cc(OC)c1OC																				MIC [19]: 1 µM (≈ 0.529 µg/mL); MIC [20]: 0.1 µM (≈ 0.0529 µg/mL); ED100 [21]: 10 µM; ED100 [22]: 1000 nM; ED25 [23]: 6000 nM; MIC [24]: 3 µM (≈ 1.59 µg/mL)
